Data from PubChem BioAssay AID651708 (Sanford-Burnham Center for Chemical Genomics, 2012).
Several values for one entry are separate records, joined by “and”; a condition that tells them apart may be missing. Identical values can stand only once. Activity calls are given as the source filed them.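 How the source made its calls: active means compound with IC50 above 30 µM at both the APJ and CCR6 off-target receptors, and at most 10 µM at CXCR6; inactive means the rest.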

What was measured:
Assay in all cases: antagonism across CCR6, APJ and CXCR6 receptors, profiling panel, selectivity assay for CXCR6 antagonist project, cell-based, CHO-K1 PathHunter beta-arrestin, luminescence, set 3 (AID 651708)
[1] = molecular target: Apelin receptor (Homo sapiens) (UniProt P35414); settings: antagonist mode, APJ
Sequence of Apelin receptor (Homo sapiens) (P35414 whole entry, looked up): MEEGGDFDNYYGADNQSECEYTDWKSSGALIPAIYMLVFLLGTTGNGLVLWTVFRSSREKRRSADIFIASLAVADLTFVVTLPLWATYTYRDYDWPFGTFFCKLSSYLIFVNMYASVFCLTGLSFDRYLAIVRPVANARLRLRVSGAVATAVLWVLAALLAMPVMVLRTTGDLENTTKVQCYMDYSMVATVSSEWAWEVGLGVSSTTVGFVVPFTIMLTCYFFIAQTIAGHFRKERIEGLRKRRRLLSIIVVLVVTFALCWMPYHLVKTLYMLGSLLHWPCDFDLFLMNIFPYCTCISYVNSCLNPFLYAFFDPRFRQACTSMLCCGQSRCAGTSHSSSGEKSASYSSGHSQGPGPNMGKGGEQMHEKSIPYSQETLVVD
Summary of the method: (§1)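 System: CHO-K1 PathHunter β-arrestin cell lines for APJ, CCR6 or CXCR6. Reagent: APJ 10 nM Apelin-13, CCR6 14 nM CCL20, CXCR6 CXCL16. Detection: β-arrestin recruitment luminescence.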

[2] = molecular target: C-C chemokine receptor type 6 (Homo sapiens) (UniProt P51684); settings: antagonist mode
Sequence of C-C chemokine receptor type 6 (Homo sapiens) (P51684 whole entry, looked up): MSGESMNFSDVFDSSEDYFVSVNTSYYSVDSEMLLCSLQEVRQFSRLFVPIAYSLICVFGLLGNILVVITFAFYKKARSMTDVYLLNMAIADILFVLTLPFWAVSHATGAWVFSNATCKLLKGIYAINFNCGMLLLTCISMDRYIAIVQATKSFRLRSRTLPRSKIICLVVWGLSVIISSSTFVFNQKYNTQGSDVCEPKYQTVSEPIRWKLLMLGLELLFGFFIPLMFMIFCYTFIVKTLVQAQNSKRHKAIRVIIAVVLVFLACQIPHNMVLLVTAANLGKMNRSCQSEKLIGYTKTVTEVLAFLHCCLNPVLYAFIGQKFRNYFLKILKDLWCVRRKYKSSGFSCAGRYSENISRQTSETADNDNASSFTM
Summary of the method: as §1

[3] = molecular target: C-X-C chemokine receptor type 6 (Homo sapiens) (UniProt O00574); settings: antagonist mode
Sequence of C-X-C chemokine receptor type 6 (Homo sapiens) (O00574 whole entry, looked up): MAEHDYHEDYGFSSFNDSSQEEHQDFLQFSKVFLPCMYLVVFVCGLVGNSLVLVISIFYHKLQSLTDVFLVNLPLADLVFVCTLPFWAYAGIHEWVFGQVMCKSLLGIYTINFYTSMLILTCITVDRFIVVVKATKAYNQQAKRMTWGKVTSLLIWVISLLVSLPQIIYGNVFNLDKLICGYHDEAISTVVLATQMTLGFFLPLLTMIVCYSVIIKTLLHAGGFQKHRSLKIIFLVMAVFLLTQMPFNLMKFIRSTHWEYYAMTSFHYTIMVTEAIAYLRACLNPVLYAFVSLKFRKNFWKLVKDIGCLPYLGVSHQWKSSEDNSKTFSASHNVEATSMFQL
Summary of the method: as §1

IC50 ([1]; mean of runs) | IC50 ([1]; run 1) [µM] | IC50 ([1]; run 2) [µM] | IC50 ([2]; CCR6, mean of runs) | IC50 ([2]; CCR6, run 1) [µM] | IC50 ([2]; CCR6, run 2) [µM] | IC50 ([3]; CXCR6, mean of runs) | IC50 ([3]; CXCR6, run 1) | IC50 ([3]; CXCR6, run 2) | SMILES
> 79 µM (inactive) | > 79 | > 79 | > 79 µM (inactive) | > 79 | > 79 | > 79 µM (inactive) | > 79 µM | > 79 µM | COc1cccc(C(=O)NC2CC3CCCC(C2)N3CC(=O)Nc2ccccc2)c1 (stereo not given)
> 79 µM (inactive) | > 79 | > 79 | > 79 µM (inactive) | > 79 | > 79 | > 79 µM (inactive) | > 79 µM | > 79 µM | COc1ccc(C(=O)NC2CC3CCCC(C2)N3CC(=O)Nc2ccc(F)cc2)cc1OC (stereo not given)
 | > 79 | 11.2 | > 79 µM (inactive) | > 79 | > 79 | > 79 µM (inactive) | > 79 µM | > 79 µM | COc1cc(OC)cc(C(=O)NC2CC3CCCC(C2)N3CC(=O)Nc2ccccc2)c1 (stereo not given)
> 79 µM (inactive) | > 79 | > 79 | > 79 µM (inactive) | > 79 | > 79 | > 79 µM (inactive) | > 79 µM | > 79 µM | COc1ccc(C(=O)NC2CC3CCCC(C2)N3CC(=O)Nc2ccc(F)cc2)cc1 (stereo not given)
> 79 µM (inactive) | > 79 | > 79 | > 79 µM (inactive) | > 79 | > 79 | 4.78 µM and 4.75 µM | 4.48 µM and 4.08 µM | 5.09 µM and 5.43 µM | COc1cc(C(=O)NC2CC3CCCC(C2)N3CC(=O)Nc2ccccc2)cc(OC)c1OC (stereo not given)
 | > 79 | 0.307 | > 79 µM (inactive) | > 79 | > 79 | > 79 µM (inactive) | > 79 µM | > 79 µM | COc1ccc(NC(=O)CN2C3CCCC2CC(NC(=O)c2ccc(OC)c(OC)c2)C3)cc1 (stereo not given)
> 79 µM (inactive) | > 79 | > 79 | > 79 µM (inactive) | > 79 | > 79 | > 79 µM (inactive) | > 79 µM | > 79 µM | COc1cc(OC)cc(C(=O)NC2CC3CCCC(C2)N3CC(=O)Nc2ccc(F)cc2)c1 (stereo not given)
17.1 µM | 10.1 | 24.2 | > 79 µM (inactive) | > 79 | > 79 | > 79 µM (inactive) | > 79 µM | > 79 µM | COc1ccc(CN2C3CCCC2CC(NC(=O)c2cc(OC)c(OC)c(OC)c2)C3)cc1 (stereo not given)
> 79 µM (inactive) | > 79 | > 79 | > 79 µM (inactive) | > 79 | > 79 | > 79 µM (inactive) | > 79 µM | > 79 µM | COc1ccc(C(=O)NC2CC3CCCC(C2)N3CC(=O)Nc2ccc(Cl)cc2)cc1 (stereo not given)
 | > 79 | 0.818 | > 79 µM (inactive) | > 79 | > 79 | 0.338 µM | 0.191 µM | 0.484 µM | COc1cc(C(=O)NC2CC3CCCC(C2)N3CC(=O)Nc2ccccc2Cl)cc(OC)c1OC (stereo not given)
> 79 µM (inactive) | > 79 | > 79 | > 79 µM (inactive) | > 79 | > 79 | inactive | 12.4 µM | 26.4 µM | COc1ccc(NC(=O)CN2C3CCCC2CC(NC(=O)c2cc(OC)c(OC)c(OC)c2)C3)cc1 (stereo not given)
> 79 µM (inactive) | > 79 | > 79 | > 79 µM (inactive) | > 79 | > 79 | > 79 µM (inactive) | > 79 µM | > 79 µM | COc1ccc(NC(=O)CN2C3CCCC2CC(NC(=O)c2cc(OC)cc(OC)c2)C3)cc1 (stereo not given)
